Reference: paper PMC4464950 (Dalton transactions (Cambridge, England : 2003), 2015)

Key:
[1] = test system: plasmid (pBR322) DNA; assay: Electrophoresis mobility shift assay with plasmid DNA; assay type: binding; settings: metal/DNAbp ratios 0.25-2.0; 37 °C, 20 h
Summary of the method: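 pBR322 plasmid DNA (20 µg/mL) in 5 mM Tris/HCl, 50 mM NaClO4, pH 7.39, was incubated with test compound at metal complex:DNA bp ratios of […], 37 °C, 20 h, in the dark. Free DNA and cisplatin-treated DNA served as controls. Samples ran on 1% agarose in TAE, 80 V for 1.5 h, then were GelRed-stained 30 min.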

[2] = test system: HCT116 (colon carcinoma) cells; assay: Trypan blue exclusion cell growth inhibition, HCT116; assay type: cell-based, human
Summary of the method: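 HCT116 cells were grown in RPMI 1640 + 10% FBS at 37 °C, humidified 5% CO2, and seeded at 1 × 10⁴ cells/well with test compound. After 48 h, cells were mixed 1:1 with 0.4% trypan blue and counted on a haemocytometer, in triplicate. Points are means of four samples over three experiments. IC50/IC75/IC90 came from sigmoidal fits. Selectivity = IC50 in […] ÷ IC50 in cancer cells.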

[3] = target: T1, RNase A (Bos taurus, UniProt P61823); assay: ESI-MS metallodrug-protein interaction, RNase; assay type: binding; settings: 3:1 metal/protein, 24 h RT, 20 mM ammonium acetate pH 6.8
T1 sequence (P61823 27-150): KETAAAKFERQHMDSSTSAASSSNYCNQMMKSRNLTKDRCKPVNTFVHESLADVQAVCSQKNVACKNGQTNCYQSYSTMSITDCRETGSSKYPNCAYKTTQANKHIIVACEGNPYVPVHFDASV
Summary of the method: (§1)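 Each protein (100 µM) in 20 mM ammonium acetate, pH 6.8, was mixed with test compound at a 3:1 metal/protein ratio and held 24 h at RT. Samples were diluted 20-fold with water and infused directly at 5 µl/min into an ESI Orbitrap (spray 3.1 kV, capillary 45 V, 220 °C, resolution 100,000 at m/z 400). Monoisotopic and average masses were obtained by deconvolution.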

[4] = target: cytochrome c (Equus caballus, UniProt P00004); assay: ESI-MS metallodrug-protein interaction, cytochrome c; assay type: binding; settings: 3:1 metal/protein, 24 h RT, 20 mM ammonium acetate pH 6.8
Sequence of cytochrome c (P00004 whole entry): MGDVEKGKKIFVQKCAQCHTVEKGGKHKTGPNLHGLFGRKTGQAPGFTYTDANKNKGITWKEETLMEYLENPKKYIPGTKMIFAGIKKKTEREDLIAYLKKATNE
Summary of the method: as §1

**Q.** How did the “Effect on mobility of supercoiled form (Form I) of plasmid DNA” value [1] turn out when Cc1ccc(C(C)C)cc1.Cc1ccc(C(C)C)cc1.[Cl][Ru][Cl].[Cl][Ru][Cl] [a (Ru), [Ru(p-cymene)Cl(µ-Cl)]2] was run?
**A.** did not affect the mobility

**Q.** And the “IC75 HCT116” value ([2]; 48 h incubation, compounds dissolved in DMSO (1%), Trypan blue)?
**A.** 313.3 ± 7.1 µM

**Q.** What about the “Calculated tumour selectivity (IC50 L929/IC50 HCT116)” value ([2]; IC50 normal cells divided by IC50 cancer cells) of the same compound?
**A.** 3.3

**Q.** What about the “Interaction with RNase (ESI-MS adducts)” value [3] of the same compound?
**A.** protein binding of a Ru(p-cymene) fragment

**Q.** What about the “Interaction with cytochrome c (ESI-MS adducts)” value [4] of the same compound?
**A.** protein binding of a Ru(p-cymene) fragment
